Holding throughout (format): functional
In test [1] the test system is Enterococcus faecalis. The experiment in a line: Antibacterial activity tested against vancomycin-resistant Enterococcus faecalis. A digest of the protocol: (§1)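 Broth MIC against clinical isolates (S. pneumoniae, VRE E. faecalis) in tryptic soy broth with 7% calf serum, inoculum 1-5 × 10^5 CFU/mL. DMSO serial dilutions gave 1% final DMSO and a 300 µM highest concentration. Plates were incubated 20-72 h at 37 °C and read by turbidity or microscopy. Vehicle and reference controls were included; run in duplicate.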

The test system of test [2] is Streptococcus pneumoniae. The experiment in a line: Antibacterial activity tested against ampicillin and erythromycin-resistant Streptococcus pneumoniae. A digest of the protocol:
as §1

Test [3] concerns Staphylococcus aureus. The experiment in a line: Antibacterial activity against methicillin-resistant Staphylococcus aureus. A digest of the protocol:
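Broth dilution MIC against MRSA in Mueller-Hinton broth with 1-5 × 10^5 CFU/mL inoculum. Compounds were serially diluted in DMSO (final DMSO 1%, top concentration 300 µM) and incubated 20-72 h at 37 °C. MIC was read by visual turbidity or microscopy. Vehicle and reference agents served as controls; run in duplicate.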

The structures appear in SMILES notation. In brackets after ≈: the same amount, converted by molar mass.

Here are results for 33 compounds from ChEMBL document CHEMBL1134762, “Synthesis and antibacterial evaluation of certain quinolone derivatives” (2001).

What is called MIC is the lowest concentration that inhibits growth of the organism.

As to `COc1ccc(C(=O)CN2CCN(c3cc4c(cc3F)c(=O)c(C(=O)O)cn4-c3ccc([N+](=O)[O-])cc3)CC2)cc1`, the figures for the MIC in test [1], in test [2] and in test [3] were over 200 µM, over 200 µM and 5.58 µM (≈ 3.13 µg/mL), respectively.

Consider `CCn1cc(C(=O)O)c(=O)c2cc(F)c(N3CCN(CC(=O)c4ccc(Cl)cc4)CC3)cc21`, for which the MIC in test [1], in test [2] and in test [3] was over 200 µM each time.

Turning to `CCn1cc(C(=O)O)c(=O)c2cc(F)c(N3CCN(C/C(=N/N=C(/N)S)c4ccccc4)CC3)cc21`, the results for the minimal inhibitory concentration (MIC) in test [1], in test [2] and in test [3] were 12.2 µM (≈ 6.23 µg/mL), 24.5 µM (≈ 12.5 µg/mL) and 1.53 µM (≈ 0.781 µg/mL), respectively.

Consider `CCn1cc(C(=O)O)c(=O)c2cc(F)c(N3CCN(C/C(=N\O)c4ccc(Cl)cc4)CC3)c(F)c21`, for which the MIC was 19.8 µM (≈ 10 µg/mL) in test [1], 19.8 µM (≈ 10 µg/mL) in test [2] and 0.59 µM (≈ 0.298 µg/mL) in test [3].

Regarding `O=C(CN1CCN(c2cc3c(cc2F)c(=O)c(C(=O)O)cn3-c2ccc([N+](=O)[O-])cc2)CC1)c1ccc(F)cc1`, the MIC in test [1], in test [2] and in test [3] was over 200 µM throughout.

In the case of `COc1ccc(/C(CN2CCN(c3cc4c(cc3F)c(=O)c(C(=O)O)cn4-c3ccc([N+](=O)[O-])cc3F)CC2)=N/O)cc1`, the MIC in test [1] worked out at 5.27 µM (≈ 3.13 µg/mL); in test [2], 1.31 µM (≈ 0.778 µg/mL); in test [3], 0.34 µM (≈ 0.202 µg/mL).

In the case of `CCn1cc(C(=O)O)c(=O)c2cc(F)c(N3CCN(CC(=O)c4ccc(OC)cc4)CC3)c(F)c21`, the MIC in test [1] is over 200 µM; in test [2] it was over 200 µM; in test [3], 0.62 µM (≈ 0.301 µg/mL).

For the compound `CCn1cc(C(=O)O)c(=O)c2cc(F)c(N3CCN(CC(=O)c4ccc(OC)cc4)CC3)cc21`, the results for the MIC in test [1], in test [2] and in test [3] were over 200 µM, over 200 µM and 6.7 µM (≈ 3.13 µg/mL), respectively.

Take `CCn1cc(C(=O)O)c(=O)c2cc(F)c(N3CCN(C/C(=N\O)c4ccc(F)cc4)CC3)c(F)c21`: the MIC in test [1] is 2.05 µM (≈ 1 µg/mL); in test [2], 6.14 µM (≈ 3 µg/mL); in test [3], 0.61 µM (≈ 0.298 µg/mL).

Regarding `CCn1cc(C(=O)O)c(=O)c2cc(F)c(N3CCN(C/C(=N\OC)c4ccc(OC)cc4)CC3)cc21`, the MIC in test [1] was 12.6 µM (≈ 6.26 µg/mL); in test [2], 12.6 µM (≈ 6.26 µg/mL); in test [3], 1.57 µM (≈ 0.78 µg/mL).

Turning to `Nc1ccc(-n2cc(C(=O)O)c(=O)c3cc(F)c(N4CCNCC4)cc32)c(F)c1`, the results for the MIC in test [1], in test [2] and in test [3] were 15.6 µM (≈ 6.25 µg/mL), 3.9 µM (≈ 1.56 µg/mL) and 0.97 µM (≈ 0.388 µg/mL), respectively.

As to `O=C(O)c1cn(-c2ccc([N+](=O)[O-])cc2F)c2cc(N3CCNCC3)c(F)cc2c1=O`, the figures for the MIC in test [1], in test [2] and in test [3] were 29 µM (≈ 12.5 µg/mL), 0.46 µM (≈ 0.198 µg/mL) and 7.27 µM (≈ 3.13 µg/mL), respectively.

Turning to `O=C(O)c1cn(-c2ccc([N+](=O)[O-])cc2)c2cc(N3CCN(C/C(=N\O)c4ccc(F)cc4)CC3)c(F)cc2c1=O`, the MIC in test [1], in test [2] and in test [3] was over 200 µM throughout.

Take `CCn1cc(C(=O)O)c(=O)c2cc(F)c(N3CCN(C/C(=N\O)c4ccc(Cl)cc4)CC3)cc21`: the MIC in test [1], in test [2] and in test [3] was over 200 µM each time.

In the case of `CCn1cc(C(=O)O)c(=O)c2cc(F)c(N3CCN(C/C(=N\O)c4ccc(OC)cc4)CC3)cc21`, the MIC in test [1] amounted to 3.23 µM (≈ 1.56 µg/mL); in test [2], 13 µM (≈ 6.27 µg/mL); in test [3] it was 0.41 µM (≈ 0.198 µg/mL).

`COc1ccc(C(=O)CN2CCN(c3cc4c(cc3F)c(=O)c(C(=O)O)cn4-c3ccc(N)cc3F)CC2)cc1`: the values for the MIC in test [1], in test [2] and in test [3] were 5.47 µM (≈ 3 µg/mL), 1.82 µM (≈ 0.998 µg/mL) and 0.55 µM (≈ 0.302 µg/mL), respectively.

For `CCn1cc(C(=O)O)c(=O)c2cc(F)c(N3CCN(C/C(=N\O)c4ccc(F)cc4)CC3)cc21`, the MIC in test [1] was over 200 µM; in test [2], over 200 µM; in test [3], 2.13 µM (≈ 1 µg/mL).

`CCn1cc(C(=O)O)c(=O)c2cc(F)c(N3CCN(C/C(=N/N=C(/N)S)c4ccccc4)CC3)c(F)c21`: the results for the MIC in test [1], in test [2] and in test [3] were over 200 µM, over 200 µM and 0.74 µM (≈ 0.391 µg/mL), respectively.

`CCn1cc(C(=O)O)c(=O)c2cc(F)c(N3CCN(C/C(=N\OC)c4ccc(Cl)cc4)CC3)c(F)c21`: the MIC in test [1], in test [2] and in test [3] was over 200 µM throughout.

With `CCn1cc(C(=O)O)c(=O)c2cc(F)c(N3CCN(CC(=O)c4ccccc4)CC3)c(F)c21`, the values for the MIC in test [1], in test [2] and in test [3] were 13.7 µM (≈ 6.24 µg/mL), 13.7 µM (≈ 6.24 µg/mL) and 1.71 µM (≈ 0.779 µg/mL), respectively.

With `CCn1cc(C(=O)O)c(=O)c2cc(F)c(N3CCNCC3)c(F)c21`, the MIC in test [1] is 18.5 µM (≈ 6.24 µg/mL); in test [2], 18.5 µM (≈ 6.24 µg/mL); in test [3], 2.31 µM (≈ 0.779 µg/mL).

With `CCn1cc(C(=O)O)c(=O)c2cc(F)c(N3CCN(C/C(=N/NC(N)=O)c4ccccc4)CC3)c(F)c21`, the figures for the MIC in test [1], in test [2] and in test [3] were 6.11 µM (≈ 3.13 µg/mL), 6.11 µM (≈ 3.13 µg/mL) and 0.39 µM (≈ 0.2 µg/mL), respectively.

For the compound `CCn1cc(C(=O)O)c(=O)c2cc(F)c(N3CCN(CC(=O)c4ccc(F)cc4)CC3)cc21`, the results for the MIC in test [1], in test [2] and in test [3] were over 200 µM, over 200 µM and 6.87 µM (≈ 3.13 µg/mL), respectively.

Consider `CCn1cc(C(=O)O)c(=O)c2cc(F)c(N3CCN(C/C(=N\O)c4ccccc4)CC3)cc21`, for which the MIC in test [1] was over 200 µM; in test [2], over 200 µM; in test [3] it was 0.44 µM (≈ 0.199 µg/mL).

With `CCn1cc(C(=O)O)c(=O)c2cc(F)c(N3CCN(CC(=O)c4ccccc4)CC3)cc21`, the MIC was over 200 µM in test [1], over 200 µM in test [2] and 7.15 µM (≈ 3.13 µg/mL) in test [3].

`COc1ccc(C(=O)CN2CCN(c3cc4c(cc3F)c(=O)c(C(=O)O)cn4-c3ccc([N+](=O)[O-])cc3F)CC2)cc1`: the MIC stood at 43.2 µM (≈ 25 µg/mL) in test [1], 5.41 µM (≈ 3.13 µg/mL) in test [2] and 2.7 µM (≈ 1.56 µg/mL) in test [3].

Regarding `CCn1cc(C(=O)O)c(=O)c2cc(F)c(N3CCN(C/C(=N/NC(N)=O)c4ccccc4)CC3)cc21`, the MIC in test [1] came to 25.3 µM (≈ 12.5 µg/mL); in test [2], 25.3 µM (≈ 12.5 µg/mL); in test [3], 3.15 µM (≈ 1.56 µg/mL).

Consider `CCn1cc(C(=O)O)c(=O)c2cc(F)c(N3CCN(C/C(=N\N)c4ccc(F)cc4)CC3)cc21`, for which the MIC stood at 26.6 µM (≈ 12.5 µg/mL) in test [1], 26.6 µM (≈ 12.5 µg/mL) in test [2] and 1.66 µM (≈ 0.779 µg/mL) in test [3].

In the case of `CCn1cc(C(=O)O)c(=O)c2cc(F)c(N3CCN(C/C(=N\O)c4ccc(OC)cc4)CC3)c(F)c21`, the results for the MIC in test [1], in test [2] and in test [3] were 3.12 µM (≈ 1.56 µg/mL), 6.25 µM (≈ 3.13 µg/mL) and 0.2 µM (≈ 0.1 µg/mL), respectively.

As for `CCn1cc(C(=O)O)c(=O)c2cc(F)c(N3CCN(C/C(=N\OC)c4ccc(Cl)cc4)CC3)cc21`, the MIC in test [1] and in test [2] was over 200 µM throughout.

For `COc1ccc(/C(CN2CCN(c3cc4c(cc3F)c(=O)c(C(=O)O)cn4-c3ccc([N+](=O)[O-])cc3)CC2)=N/O)cc1`, the minimum inhibitory concentration (MIC) in test [1] was determined as 21.7 µM (≈ 12.5 µg/mL); in test [2], 10.9 µM (≈ 6.27 µg/mL); in test [3], 1.36 µM (≈ 0.783 µg/mL).

Turning to `COc1ccc(/C(CN2CCN(c3cc4c(cc3F)c(=O)c(C(=O)O)cn4-c3ccc(N)cc3F)CC2)=N/O)cc1`, the MIC turned out to be 5.32 µM (≈ 3 µg/mL) in test [1], 1.77 µM (≈ 0.998 µg/mL) in test [2] and 0.53 µM (≈ 0.299 µg/mL) in test [3].

Take `CCn1cc(C(=O)O)c(=O)c2cc(F)c(N3CCNCC3)cc21` [NORFLOXACIN]: the MIC in test [1] amounted to 9.8 µM (≈ 3.13 µg/mL); in test [2] it was 19.6 µM (≈ 6.26 µg/mL); in test [3], 4.89 µM (≈ 1.56 µg/mL).
